Screening data (PubChem BioAssay)
Compounds with a hit are over-represented: about 0.55% of the library has one in this group of screens.
ABCG2 inh – blocks JC-1 efflux by human ABCG2 transporter. IgMXP3 cells, flow cytometry. inhibition, % at 6.6 µM. 190,000 tested, 0.1% active;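 active means inhibition above 80%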;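 further: 0% = DMSO and 100% = nicardipine control wells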
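Measure – % inhibition of efflux relative to nicardipine and DMSO · Test system – ABCG2 IgMXP3 and barcoded ABCB1 CCRF-Adr cell mix · Control set – nicardipine as high control, DMSO as low control · Compound – one concentration, 6.6 µM final · Signal – flow cytometry of retained JC-1 fluorescence · Timing – 10 min exposure at 25 °C with rotation, no wash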
ABCB6 inh 2 – blocks the human ABCB6 transporter; Q9NP58; K562-ABCB6 porphyrin accumulation, flow cytometry, 1 h; hits give low values; fluorescence ratio to DMSO, % at 10 µM; 360,000 tested, 0.19% active;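 active means fluorescence ratio to DMSO below 75%, the collection mean minus 3 SD; inconclusive means too few cells collected in the well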;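 further: signal is porphyrin accumulated inside mitochondria; 100% equals median channel fluorescence of DMSO control wells; lower ratio means ABCB6 inhibition with less porphyrin fluorescence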
Rad51 HR inh – blocks human Rad51 in homologous recombination. Q06609. hRad51 DNA strand exchange, fluorescence dequenching. inhibition, % at 10 µM. 200,000 tested, 0.085% active. AID 1385;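 active means inhibition above 40% at the single screening dose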;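 further: 0% = DMSO control wells and 100% = blanks with heterologous ssDNA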
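material = hRad51 filaments on single-stranded DNA | reagent = Donor/quencher-labelled 47-bp dsDNA substrate | compound = 10 µM final, single point | schedule = strand-exchange reaction 15 min at room temperature | measured by = fluorescein emission 520 nm, excitation 485 nm | read-out basis = % inhibition versus plate control and blank means | benchmarks = plate controls and plate blanks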
p97 inhibitor – blocks human p97 ATPase activity | P55072 | recombinant p97 ATPase, Kinase-Glo ATP luminescence, 3 h | 220,000 tested, 0.42% active | inhibition, % at 8 µM | AID 1481; in the data active means inhibition above about 15%;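 further: 0% = DMSO vehicle and 100% = wells lacking enzyme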
ABCB1 inh – blocks JC-1 efflux by human ABCB1 transporter; inhibition, % at 6.6 µM; P08183; CCRF-Adr cells, flow cytometry; 190,000 tested, 0.067% active; in the data active means inhibition above about 40%;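 further: 0% = vehicle and 100% = reference inhibitor; higher value means more JC-1 retained so stronger ABCB1 efflux block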
HSV augment – increases HSV replication in cells; HSV replication augmentation in cells, fold increase; maximum fold increase; AID 1956; 220,000 tested, 0.005% active; in the data active means maximum fold increase above about 1.5; inconclusive means no clear call, values can overlap the other calls; tested in PC3 cells
p97 confirm – human p97 ATPase inhibition, confirmation; recombinant p97 ATPase, Kinase-Glo ATP luminescence; 760 tested, 44% active; AID 1517; inhibition, % at 8 µM; shares compounds with p97 inhibitor;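 active means percent inhibition of p97 ATPase above a set limit, the primary screen's mean plus 3 SD, cut at about 15% in these data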;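 further: 0% = DMSO wells and 100% = wells lacking p97 protein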
Active calls of the source: *; i = inactive; ? = inconclusive; nt = no result given.

SMILES | ABCG2 inh | ABCB6 inh 2 | Rad51 HR inh | p97 inhibitor | ABCB1 inh | HSV augment | p97 confirm
COc1ccccc1C(=O)Oc1cc(N)n(S(=O)(=O)c2ccc(C)cc2)n1 | 1 | 94 | -6 | 29* | 0 | i | 39*
CN(C)c1ccc(NC(=O)CSc2nc3ccccc3c(=O)n2C2CCCCC2)cc1 | 6 | 93 | 5 | 3 | 2 | i | nt
Cc1[nH]n(-c2ccccc2)c(=O)c1C(c1cccc([N+](=O)[O-])c1O)c1c(C)[nH]n(-c2ccccc2)c1=O | -5 | 98 | 4 | 24* | 0 | i | 6
O=C(O)CCCCCN1C(=O)/C(=C\c2ccc(-c3ccc(Cl)cc3)o2)SC1=S | nt | 143 | -66 | 0 | nt | ? | nt
Cn1c(SCC(=O)N2CCCc3ccccc32)nnc1-c1c[nH]c2ccccc12 | 6 | 97 | -1 | 16* | 1 | i | 6
CCOC(=O)CNC(=O)c1ccc2[nH]c3ccccc3c2c1 | 7 | 102 | -6 | 15* | 1 | i | 11
C=CCN1C(=O)N(/C=C/C)c2cccc3cccc1c23 | 19 | 94 | 8 | 15* | 1 | i | 6
N#CCCn1[nH]c(-c2ccccc2)cc1=O | -3 | 103 | 4 | 22* | 0 | i | 5
CCCCC(=O)NC(=S)Nc1cc(C(=O)O)ccc1OC | 2 | 100 | -1 | 18* | 0 | i | 10
Cc1ccc(C(=O)NC(C#N)=C(Cl)Cl)cc1 | -1 | nt | -2 | 22* | 0 | i | 21*
O=C(CCn1c(=S)oc2ccccc21)NC1CCCCCC1 | nt | 105 | 16 | 16* | nt | i | 9
CCOC(=O)c1c(CC(C)C)csc1NC(=O)c1ccccc1C(=O)O | nt | 100 | -16 | 18* | nt | i | 22*
C=CCn1c(NC(=O)c2ccccc2Cl)c(C#N)c2nc3ccccc3nc21 | 3 | 102 | 6 | 43* | 0 | ? | 28*
Nc1ccn([C@@H]2O[C@H](CNCc3cccc(OC4CCCC4)c3)[C@@H](O)[C@H]2O)c(=O)n1 | nt | 96 | nt | nt | nt | nt | nt
O=C(CSc1nc(O)cc(=O)[nH]1)Nc1ccc2c(c1)CCC2 | 0 | 99 | -7 | 2 | 0 | i | nt
O=C(O)c1cccc(NC2=Nc3cccc4cccc2c34)c1 | nt | 96 | nt | 16* | nt | i | 10
O=C1NC[C@@H](CCCCN2CCN(CC3CCCCC3)C(=O)C2=O)N(CCC2CCCCC2)C1=O | nt | 96 | nt | nt | nt | nt | nt
N#C/C(=C(\O)Cc1ccccc1)c1nc2ccccc2[nH]1 | 1 | 93 | 5 | -5 | 0 | i | nt
CCc1cccc(NC(=O)C2CCCN(S(=O)(=O)c3c(C)[nH]c(=O)[nH]c3=O)C2)c1 (centres undefined) | 3 | 99 | 15 | 23* | 1 | i | 9
CN(C)C1=NC[C@H](Cc2ccccc2)N1CC1CCCCC1 | nt | 92 | nt | nt | nt | nt | nt
COc1cc(/C=C2\C(=O)N(c3ccccc3)N=C2C)ccc1Oc1ccc([N+](=O)[O-])cc1[N+](=O)[O-] | -7 | 100 | 15 | 18* | -1 | i | 9
N#C/C(=C(/O)c1cc2ccccc2o1)c1nc2ccccc2s1 | nt | 99 | -2 | 26* | nt | i | 24*
Oc1[nH]c(=S)sc1/C=C1\C(c2ccccc2)=Nc2ccccc21 | -4 | 108 | -69 | 23* | -1 | ? | 53*
CCOC(=O)C1=C(c2ccccc2)NC(=O)NC1c1cc(Cl)c(O)c(OC)c1 (centres undefined) | -2 | 100 | -32 | -4 | 0 | i | nt
CCC(=O)Nc1c(S(=O)(=O)c2ccc(C)cc2)c2nc3ccccc3nc2n1C(C)c1ccccc1 (centres undefined) | -2 | 110 | -1 | -6 | 2 | i | nt
SMILES | ABCG2 inh | ABCB6 inh 2 | Rad51 HR inh | p97 inhibitor | ABCB1 inh | HSV augment | p97 confirm
Cc1ccc(NC(=O)Cn2c(=O)ccn(Cc3ccccc3)c2=O)cc1S(=O)(=O)N1CCOCC1 | nt | 97 | nt | nt | nt | nt | nt
CCOC(=O)C1(C)CCN1C(=O)c1ccc(Cl)nc1 (centres undefined) | nt | 99 | nt | nt | nt | nt | nt
O=C([O-])c1cc(-c2ccccc2)cc(-c2ccccc2)[n+]1CCc1ccc(Cl)cc1 | nt | 91 | nt | nt | nt | nt | nt
N#C/C(=C(/O)CCl)c1nc2ccccc2[nH]1 | -2 | 98 | -52 | 38* | -1 | i | 30*
COc1ccc(C2C(=O)c3ccccc3C2=O)cc1 | -2 | 101 | -9 | 6 | -1 | i | nt
O=C(O)c1ccc(NC2=C/C(=N/S(=O)(=O)c3ccccc3)c3ccccc3C2=O)cc1 | 1 | 111 | nt | 18* | -1 | i | 23*
O=C(Nc1ccccc1)N(CCCN1CCOCC1)Cc1ccccc1F | 15 | 78 | -7 | 4 | 1 | i | nt
CC(=O)Nc1cccc(-c2ccnc3c2CC(C(=O)Nc2cccc(OC(F)(F)F)c2)O3)c1 (centres undefined) | nt | 100 | nt | nt | nt | nt | nt
CC1CCCC(NC(=O)CCn2c(=S)oc3ccccc32)C1C (centres undefined) | nt | 97 | 17 | 3 | nt | i | nt
COc1ccc(C(=O)N2CCCC(c3cc(C(=O)Nc4ccccc4)no3)C2)cc1 (centres undefined) | nt | 97 | nt | nt | nt | nt | nt
CCOc1ccccc1NC(=O)c1sc2ncn(CC(=O)N3CCOCC3)c(=O)c2c1C | nt | 100 | nt | nt | nt | nt | nt
O=C(O)c1ccc2nc(-c3ccco3)c(-c3ccco3)nc2c1 | -1 | 97 | 36 | 26* | 0 | i | 1
Fc1cccc(-c2nnn3c2nc(Cl)c2ccccc23)c1 | 13 | 97 | -7 | 7 | 1 | i | nt
CC1CC(=O)c2c(cc3c(-c4c(O)cc(O)c5c(O)c6c(cc45)OC(C)CC6=O)c(O)cc(O)c3c2O)O1 (centres undefined) | -4 | 134 | 10 | 56* | -2 | i | 49*
COc1ccc(OC)c2sc(NC(=O)CCS(=O)(=O)c3ccccc3)nc12 | nt | 97 | 6 | 19* | nt | i | 25*
CCc1ccc(C#CC2=CC(=O)CC(C)(C)C2)cc1 | nt | 100 | nt | nt | nt | nt | nt
CCCCn1c(NC(=O)c2ccco2)c(S(=O)(=O)c2ccc(C)cc2)c2nc3ccccc3nc21 | 0 | 111 | nt | 27* | 0 | i | 8
N#CC(=C1C=C(Br)C(=NO)C=C1Cl)c1cccc2ccccc12 | nt | 102 | nt | nt | nt | nt | nt
